Assay outcomes from PubChem BioAssay.
MT stabilize HCS = stabilizes microtubules in HeLa cells. HeLa tubulin immunostaining HCS, 24 h; share of cells brighter than vehicle mean+2SD. % tubulin-high responders, % at 10 µM. actives 0.83% (n = 200,000). AID 2205;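 active = plate Z-score above 3 for both tubulin-high and condensed-nucleus cell shares, with cell loss under 80%, at 10 µM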;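 also: anti alpha tubulin signal scored within the nucleus-defined area of each cell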
L major viab = Leishmania major promastigote growth inhibition | inhibition, % at 10 µM | actives 9% (n = 200,000) | Leishmania major promastigotes, resazurin fluorescence viability; in the data active = inhibition above about 50%;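 also: promastigotes grown with compound for 44 hours at 28 °C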
Dynein cargo inh = blocks dynein driven cargo transport along microtubules; 3617.4 mouse cells, GR-EGFP nuclear translocation imaging; test concentration mostly 20 µM; stimulated with dexamethasone, 1 µM; active compounds read low; z-score, hits read low; actives 0.47% (n = 220,000);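 active = plate z-score of nuclear minus cytoplasmic receptor signal below a set negative limit, without overly bright fluorescence or cell loss, cut at about -3.5 in these data, passing the limit was not always enough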;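 also: z-score of nuclear minus cytoplasmic ring GR-EGFP intensity difference per well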
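Buffer or medium – tet-free medium with charcoal-stripped serum · Signal – automated 10x imaging of fixed Hoechst-stained cells · Also added – dexamethasone agonist, 1.0 µM final, for 30 min · Incubation – induction 48 h, compound 1 h, agonist 30 min · Read-out – GR-EGFP nuclear translocation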
CHOP inhibitor = inhibitors of CHOP induction in ER stress response. AID 2732. inhibition, % at 10 µM. actives 3.8% (n = 220,000). CHO-K1 CHOP-promoter luciferase, tunicamycin-induced, 15-18 h;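 active = compounds that reduced the stress-induced luciferase reporter signal by more than about 70% of percent inhibition, limit read from the data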;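 also: 0% = tunicamycin plus vehicle and 100% = wells without tunicamycin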
Autophagy HCS = autophagy modulation, high-content screen. MEF GFP-LC3 puncta imaging; test concentration mostly 10 µM. calls only at 10 µM (by protocol). actives 0.98% (n = 190,000);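 active = percentage of spot-positive cells more than 3 SD above its plate mean, without a fluorescence outlier flag or 80% toxicity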;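 also: spot-positive cell cutoff set from DMSO-treated cells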
b-catenin transl = modulators of beta-catenin nuclear translocation; AID 1665; nuclear translocation activity, % at 5 µM; actives 0.3% (n = 190,000); HeLa beta-catenin nuclear translocation, immunofluorescence imaging;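 active = nuclear translocation activity above 50% at 5 µM, with a well cell count of 50 or more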;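 also: per-cell ratio of nuclear to cytoplasmic median beta-catenin stain intensity; plate controls were DMSO negative control for no effect and GSK-3 inhibitor IX positive control for full effect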
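System: Human HeLa cells, endogenous beta-catenin | Compound dosing: 5 µM primary, 0.02–20 µM confirmation | Timing: 24 h compound exposure at 37°C, 5% CO2 | Measured by: Fluorescence imaging of beta-catenin antibody stain plus DAPI | Read-out basis: % activation of per-cell nuclear versus cytoplasmic median beta-catenin signal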
Lmaj promast 1uM = L. major promastigote growth inhibition, 1 uM repeat | resazurin fluorescence, 48 h | inhibition, % at 1 µM | shares compounds with L major viab | actives 13% (n = 1,100);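 active = inhibition above about 50% in both repeat tests, limit read from the data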
Dynein inh conf = dynein cargo transport inhibition, confirmation; calls only at 20 µM; actives 69% (n = 1,000); 3617.4 GR-EGFP nuclear translocation imaging, dexamethasone-induced; shares compounds with Dynein cargo inh;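 active = inhibition of receptor movement into the nucleus at or above a set limit in both runs, with normal cell brightness and cell count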;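 also: dexamethasone at 1 µM final in well for 30 min; nuclear minus cytoplasmic GR-EGFP mean intensity difference in channel 2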
CHOP confirm = confirmation of CHOP induction inhibitors; shares compounds with CHOP inhibitor; CHO-CHOP promoter luciferase reporter, tunicamycin-induced, luminescence; inhibition, % at 10 µM; actives 45% (n = 2,100); AID 504437;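 active = mean of three repeat readings of reporter signal inhibition above a set limit, cut at about 70% in these data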;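 also: 0% = tunicamycin plus vehicle and 100% = wells lacking tunicamycin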
An asterisk follows results filed as active; i = inactive; ? = inconclusive; · = no result given; + = active, no number. Compounds with a hit are over-represented: about 12% of the library has one in this group of screens.

SMILES	MT stabilize HCS	L major viab	Dynein cargo inh	CHOP inhibitor	Autophagy HCS	b-catenin transl	others
O=C(CSc1nc(C2CCCCC2)nc2ccccc12)N1CCCC1	2	18	-0.084	-30	i	-2
O=S(=O)(CCN(CCS(=O)(=O)C(F)(F)F)CC1CCCO1)C(F)(F)F (stereo unspecified)	2	100*	-4.1*	0	i	1	Lmaj promast 1uM=8;Dynein inh conf=?
CCOC(=O)c1ccc(NC(=S)NCCCN2CCOCC2)cc1	2	0	-0.12	-9	i	-2
Cc1nn(-c2ccccc2)c(Cl)c1C(=O)Nc1c(C)n(C)n(-c2ccccc2)c1=O	5	2	-0.38	12	i	2
O=C(O)c1ccccc1-c1ccccc1C(=O)Nc1cccc(O)c1	1	-8	-0.53	-4	i	-6
c1ccc2c(-c3c[nH]c4ccccc34)c3ccccc3nc2c1	28	55*	-0.63	98*	i	10	Lmaj promast 1uM=47;CHOP confirm=-18
Cn1c(N/N=C/c2cc3ccccc3nc2Cl)nc2ccccc21	3	11	-2.7	-1	i	0
O=C(CNC(=O)c1ccccc1)OCc1cccc(Br)c1	3	-8	-0.68	9	i	9
Cn1c(=O)oc2cc(S(=O)(=O)N3CCc4ccccc43)ccc21	·	·	-0.36	18	·	1
Cc1onc(-c2c(Cl)cccc2Cl)c1-c1nc2cc(Cl)ccc2c(=O)o1	·	·	-4.1*	29	·	-1	Dynein inh conf=+
Cc1onc(-c2ccccc2)c1C(=O)NCC(O)c1ccccc1 (stereo unspecified)	·	·	0.43	-9	·	1
CC1=CC(=Nc2c(C)n(C)n(-c3ccccc3)c2=O)C=CC1=O	·	·	-3.7*	-234	·	1	Dynein inh conf=+
Cc1cc(C)c(COCc2cc(/C=N/O)c(C)cc2C)cc1/C=N/O	2	89*	0.06	108*	i	-11	Lmaj promast 1uM=-10;CHOP confirm=62
COc1ccc(/C=C2/CC/C(=C\c3ccc(OC)c(OC)c3OC)C2=O)c(OC)c1OC	3	2	0.26	31	i	-1
COC(=O)c1ccc2c(c1)C(C)(C)C(/C=C/c1ccc(OC)c(OC)c1OC)=[N+]2C	3	101*	-3	·	+	-4	Lmaj promast 1uM=101*;CHOP confirm=141*
CC(C)(CO)CNC(=O)c1ccc(OC2CCN(C(=O)C3CC3)CC2)cc1	3	1	-0.87	14	i	0
CCOC(=O)c1c(-c2ccccc2)oc2ccc(O)c(CN3CCOCC3)c12	5	20	1	109*	i	·	CHOP confirm=96*
CCOc1ccc2noc3c2c1C(=O)c1ccccc1-3	6	3	-7.5*	-49	i	0	Dynein inh conf=+
Cc1c(NC(=S)NC(=O)C2CCCCC2)c(=O)n(-c2ccccc2)n1C	3	-6	-0.65	32	i	2
Cc1ccc(S(=O)(=O)NCCc2ccncc2)cc1	1	-4	0.44	33	i	·
CCCCNC(=O)c1onc(CSc2ccc(F)c(F)c2)c1C(=O)O	3	-7	-0.27	6	i	2
O=C(C[N+]1(CC#Cc2ccccc2)CCCCC1)c1ccccc1	3	45	-0.11	-9	i	-1
c1cc(CNc2ccc3c(c2)OCO3)ccn1	3	36	0.096	-33	i	2
CCc1ccc(NSc2ccccc2[N+](=O)[O-])cc1	46*	99*	1.3	102*	i	1	Lmaj promast 1uM=71*;CHOP confirm=18
CC1=CCC2(CO)COC(c3ccccc3O)C1C2 (stereo unspecified)	2	14	1.3	1	i	-1
